Reference: article PMC4958041 (Journal of enzyme inhibition and medicinal chemistry, 2016)
Read-outs that look alike come from different tables or passages of the source.

Assays:
human TMEM16A [1] = target: T1, human TMEM16A (Homo sapiens, UniProt Q5XXA6, DEL476-501); assay: TMEM16A functional assay; assay type: cell-based; conditions: for TMEM16A inhibition activity on initial testing: tested at 10 µM, fluorescence plate reader assay
T1 sequence (Q5XXA6 with tags, fused parts or gaps isoform Q5XXA6-5 DEL539-564): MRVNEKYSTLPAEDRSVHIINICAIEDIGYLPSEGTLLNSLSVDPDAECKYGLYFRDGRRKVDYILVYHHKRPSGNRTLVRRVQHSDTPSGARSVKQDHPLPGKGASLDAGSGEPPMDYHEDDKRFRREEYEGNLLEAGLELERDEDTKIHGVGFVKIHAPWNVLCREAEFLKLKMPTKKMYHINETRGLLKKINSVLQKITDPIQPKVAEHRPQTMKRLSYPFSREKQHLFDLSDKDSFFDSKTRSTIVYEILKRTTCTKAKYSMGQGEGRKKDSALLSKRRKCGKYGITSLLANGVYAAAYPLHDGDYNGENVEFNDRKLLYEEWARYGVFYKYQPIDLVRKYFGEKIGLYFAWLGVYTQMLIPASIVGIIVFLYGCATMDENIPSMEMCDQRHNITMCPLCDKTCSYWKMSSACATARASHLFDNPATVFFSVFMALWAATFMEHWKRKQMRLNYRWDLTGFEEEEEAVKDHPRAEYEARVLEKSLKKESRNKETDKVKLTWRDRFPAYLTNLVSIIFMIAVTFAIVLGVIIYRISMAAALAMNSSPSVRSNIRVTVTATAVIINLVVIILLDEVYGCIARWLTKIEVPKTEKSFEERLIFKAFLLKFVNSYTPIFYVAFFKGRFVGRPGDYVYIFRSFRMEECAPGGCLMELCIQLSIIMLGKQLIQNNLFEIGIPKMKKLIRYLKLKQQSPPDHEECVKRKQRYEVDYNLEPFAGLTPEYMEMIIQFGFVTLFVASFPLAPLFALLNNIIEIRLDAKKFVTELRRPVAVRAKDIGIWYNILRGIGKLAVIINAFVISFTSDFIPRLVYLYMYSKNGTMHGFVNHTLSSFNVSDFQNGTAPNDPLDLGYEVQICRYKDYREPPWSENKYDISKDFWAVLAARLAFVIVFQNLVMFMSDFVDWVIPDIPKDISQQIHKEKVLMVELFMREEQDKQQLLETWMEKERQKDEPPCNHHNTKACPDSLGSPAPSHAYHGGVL
Procedure, shortened: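 FRT cells stably co-expressing human TMEM16A (abc isoform) and YFP-H148Q/I152L/F46L, assayed 24 h after plating. Wells washed twice with PBS; test compound added in DMSO for 10 min. Fluorescence read every 400 ms: 2 s baseline, 140 mM iodide added at 2 s, then 70 mM iodide containing 300 µM ATP at 6.4 s. Initial iodide influx rate fitted by non-linear regression. Screen at 10 µM; IC50 from concentration-inhibition data.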

human TMEM16A [2] = target: T1, human TMEM16A; assay: Short-circuit current assay in FRT-TMEM16A cells; assay type: cell-based
Procedure, shortened: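 FRT cells stably expressing human TMEM16A, grown on Snapwell inserts and mounted in Ussing chambers. Basolateral membrane permeabilized with amphotericin B (250 µg/ml, 30 min). Chloride gradient: HCO3-buffered basolateral solution; apical 120 mM NaCl replaced by Na gluconate. 37 °C, 95% O2/5% CO2, 10-min stabilization. Test compound added apically 5 min before activation by 100 µM ATP. IC50 from short-circuit current concentration-dependence.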

human TMEM16A [3] = target: T1, human TMEM16A; conditions: read-out: IC50, short-circuit current assay of TMEM16A function; as reported previously; cited from earlier work

With Cc1c(O)nc(SCC(=O)Nc2nc(-c3ccccc3)cs2)nc1C(F)(F)F [Compound 9ao, 2-(4-Hydroxy-5-methyl-6-trifluoromethyl-pyrimidin-2-ylsulfanyl)-N-(4-phenyl-thiazol-2-yl)-acetamide] the IC50 (human TMEM16A [1]) was 6200 nM and the “TMEM16A inhibition activity on initial testing” value (“TMEM16A inhibition activity” below) (human TMEM16A [1]) was “measurable activity”.

In the case of CCc1c(C)nc(SCC(=O)Nc2nc(-c3cccs3)cs2)nc1O [Compound 9bo, 2-(5-Ethyl-4-hydroxy-6-methyl-pyrimidin-2-ylsulfanyl)-N-(4-thiophen-2-yl-thiazol-2-yl)-acetamide], the IC50 (human TMEM16A [1]) is reported as 3500 nM, the “TMEM16A inhibition activity” value (human TMEM16A [1]) is reported as “measurable activity” and the IC50 (human TMEM16A [2]) is reported as ~1000 nM.

With Cc1nc(SCC(=O)Nc2nc(-c3cccs3)cs2)nc(O)c1C [Compound 9bs, 2-(4-Hydroxy-5,6-dimethyl-pyrimidin-2-ylsulfanyl)-N-(4-thiophen-2-yl-thiazol-2-yl)-acetamide] the IC50 (human TMEM16A [1]) was 2900 nM, the “TMEM16A inhibition activity” value (human TMEM16A [1]) was “measurable activity” and the IC50 (human TMEM16A [2]) was ~3000 nM.

For CCc1c(C)nc(SCC(=O)Nc2nc(-c3ccc(OC)cc3)cs2)[nH]c1=O [Compound T16Ainh-A01], the IC50 (human TMEM16A [3]) is listed as ~1000 nM.
